Experimental data of several laboratories.
Each line is one published result; the experiments were not run side by side.
PIK3CA: Phosphatidylinositol 4,5-bisphosphate 3-kinase catalytic subunit alpha isoform (PIK3CA, Homo sapiens, UniProt P42336)
CELA1: Chymotrypsin-like elastase family member 1 (CELA1, Sus scrofa, UniProt P00772)
PDE9A: High affinity cGMP-specific 3',5'-cyclic phosphodiesterase 9A (PDE9A, Homo sapiens, UniProt O76083)
PIKFYVE: 1-phosphatidylinositol 3-phosphate 5-kinase (PIKFYVE, Homo sapiens, UniProt Q9Y2I7)
AVPR1A: Vasopressin V1a receptor (AVPR1A, Homo sapiens, UniProt P37288)
PTK6: Protein-tyrosine kinase 6 (PTK6, Homo sapiens, UniProt Q13882)

C[C@H](CS)C(=O)N1CCC[C@H]1C(=O)O — IC50 (Beta-lactamase L1 (Stenotrophomonas maltophilia, UniProt P52700); enzyme activity, inhibitor): 73.7 µM
CCN(CC)c1ccc(/C=C2\SC(=S)NC2=O)c(O)c1 — IC50 (PIK3CA; enzyme activity, inhibitor, radiometric): 64 µM
C/C=C1\NC(=O)[C@H](C)NC(=O)[C@@H](NC(=O)[C@H](Cc2ccc(O)cc2)NC(=O)[C@@H](NC(=O)/C(C)=C/C)C(C)C)[C@@H](C)OC(=O)[C@H](CCCc2ccc(O)cc2)NC(=O)[C@@H](CCC(=O)OC)NC1=O — IC50 (CELA1; enzyme activity, inhibitor, absorbance): 2.23 µM
Nc1ncc(-c2nc(N3CCOCC3)nc(N3[C@@H]4CC[C@H]3COC4)n2)c(C(F)F)n1 — IC50 (PIK3CA; ligand displacement, TR-FRET): 0.033 µM
O=C(O)CCc1ccc(O)c(CN(CCN(CC(=O)O)Cc2cc(CCC(=O)NCCCCCC(=O)NCCCC[C@H](NC(=O)N[C@@H](CCC(=O)O)C(=O)O)C(=O)O)ccc2O)CC(=O)O)c1 — IC50 (Glutamate carboxypeptidase 2 (FOLH1, Homo sapiens, UniProt Q04609); ligand displacement, radioligand): 0.0243 µM
COCC1CCCc2c1[nH]c(=O)c(C#N)c2-c1ccc(C)cc1 (stereo not shown) — IC50 (PDE9A; enzyme activity, inhibitor, radiometric): 0.4 µM
O=C1NC(=S)S/C1=C\c1ccc(C(=O)O)cc1 — IC50 (PIK3CA; enzyme activity, inhibitor, radiometric): > 100 µM
CC(=O)C1=C(C)N(c2cccc(C(F)(F)F)c2)C(=O)N[C@@H]1c1ccc(C#N)nc1 — IC50 (CELA1; enzyme activity, inhibitor): > 30 µM
Cc1ccc(C(C)C)cc1NC(=O)COC(=O)/C=C/c1ccccc1 — IC50 (CELA1; enzyme activity, inhibitor, absorbance): 5.01 µM
CC(C)(C)n1nc(-c2ccc3nc(OC4CC4)ccc3c2)c(C(N)=O)c1N — IC50 (Dual specificity mitogen-activated protein kinase kinase 1 (MAP2K1, Homo sapiens, UniProt Q02750); cell-free assay): 2.38 µM
C=C(C)CCOP(=O)(O)OP(=O)(O)OP(=O)(O)OC[C@H]1O[C@@H](n2cnc3c(N)ncnc32)[C@H](O)[C@@H]1O — IC50 (Glycogen synthase kinase-3 beta (GSK3B, Homo sapiens, UniProt P49841); enzyme activity, inhibitor, radiometric): 4.3 µM
CC(C)(C#Cc1ccc2[nH]c3c(c2c1)-c1nc(N)ncc1CCC3)NS(C)(=O)=O — IC50 (PIKFYVE; target engagement in cells, BRET): 1.6 µM
CC1(C)C(/C=C/C=C2/N(CCCc3ccccc3)c3ccc(Cl)cc3C2(C)C)=[N+](CCCc2ccccc2)c2ccc(Cl)cc21 — IC50 (Protein arginine N-methyltransferase 8 (PRMT8, Homo sapiens, UniProt Q9NR22); enzyme activity, inhibitor, radiometric): 1.87 µM
NC(=O)c1ccc(Oc2ccc(C(N)=O)cc2)cc1 — IC50 (Protein mono-ADP-ribosyltransferase PARP11 (PARP11, Homo sapiens, UniProt Q9NR21); enzyme activity, inhibitor): 0.93 µM
Cc1ccc(C(C)C)cc1NC(=O)COC(=O)/C=C/c1ccccc1O — IC50 (CELA1; enzyme activity, inhibitor, absorbance): 13.3 µM
Nc1ncc2c(n1)-c1c([nH]c3ccc(C#CCCO)cc13)CCC2 — IC50 (PIKFYVE; target engagement in cells, BRET): 0.04 µM
CCNC(=O)[C@H](CCCNC(=N)CCl)NC(=O)c1ccccc1 — IC50 (Protein-arginine deiminase type-1 (PADI1, Homo sapiens, UniProt Q9ULC6); enzyme activity, inhibitor): 2.8 µM
Cc1ccc(C(C)C)cc1NC(=O)COC(=O)c1ccc(O)c(O)c1 — IC50 (CELA1; enzyme activity, inhibitor, absorbance): 24.3 µM
COC(C)(C)C#Cc1ccc2[nH]c3c(c2c1)-c1nc(N)ncc1CCC3 — IC50 (PIKFYVE; target engagement in cells, BRET): 0.314 µM
CCn1c(-c2nc3ccc(C(=O)N4CCCC(N)C4)cc3n2C)cc2ccccc21 (stereo not shown) — IC50 (AVPR1A; calcium signal, antagonist, fluorescence): > 50.1 µM
CNC(=O)c1cc2c(Oc3ccc(NC(=O)C4(C(=O)Nc5ccc(F)cc5)CC4)cc3)ccnc2cc1OC — IC50 (PTK6; enzyme activity, inhibitor, radiometric): 0.025 µM
CN1CCN(c2ccc(Nc3ncc4cc(C#N)c(=O)n(C5CCCC5)c4n3)cc2)CC1 — IC50 (PTK6; enzyme activity, inhibitor): 0.304 µM
CCOc1ccc(/C=C2\SC(=S)NC2=O)cc1 — IC50 (PIK3CA; enzyme activity, inhibitor, radiometric): 5.4 µM
NCCCC[C@H](NC(=O)[C@@H]1CCCN1C(=O)[C@@H]1CSSC[C@H](N)C(=O)N[C@@H](Cc2ccc(O)cc2)C(=O)N[C@@H](Cc2ccccc2)C(=O)N[C@@H](CCC(N)=O)C(=O)N[C@@H](CC(N)=O)C(=O)N1)C(=O)NCC(N)=O — IC50 (AVPR1A; ligand displacement, radioligand; cell membranes): 0.0029 µM
N#Cc1ccc(N2CCN(S(=O)(=O)c3ccc(F)cc3)CC2)cc1NCc1ccncc1 — IC50 (ATP-sensitive inward rectifier potassium channel 1 (Homo sapiens, UniProt P48048); ion flux, inhibitor): 7 µM
O=C1NC(=S)S/C1=C\c1csc2ccc(Cl)cc12 — IC50 (PIK3CA; enzyme activity, inhibitor, radiometric): 30 µM
COc1cc(C[C@H]2C(=O)OC[C@@H]2Cc2ccc(OC)c(OC)c2)ccc1O — IC50 (PDE9A; enzyme activity, inhibitor): > 20 µM
NC(=O)c1ccc[n+]([C@@H]2O[C@H](COP(=O)([O-])OP(=O)(O)OC[C@H]3O[C@@H](n4cnc5c(N)ncnc54)[C@H](O)[C@@H]3O)[C@@H](O)[C@H]2O)c1 — IC50 (Protein mono-ADP-ribosyltransferase PARP15 (PARP15, Homo sapiens, UniProt Q460N3); enzyme activity, inhibitor): 637 µM
C[C@@H]1O[C@@H](OC[C@H]2O[C@@H](Oc3c(-c4ccc(O)cc4)oc4cc(O)cc(O)c4c3=O)[C@H](O[C@@H]3O[C@H](CO)[C@@H](O)[C@H](O)[C@H]3O)[C@@H](O)[C@@H]2O)[C@H](O)[C@H](O)[C@H]1O — IC50 (Prostaglandin G/H synthase 2 (PTGS2, Ovis aries, UniProt P79208); enzyme activity, inhibitor, absorbance): 45.2 µM
COc1cc(O)c(CC=C(C)C)c2c1C(=O)CC(c1ccc(O)cc1)O2 (stereo not shown) — IC50 (Cytochrome P450 1A1 (CYP1A1, Homo sapiens, UniProt P04798); enzyme activity, inhibitor, fluorescence; 15 min, pH 7.4): 1.6 µM
O=C1NC(=S)S/C1=C\c1ccc(-c2ccccn2)cc1 — IC50 (PIK3CA; enzyme activity, inhibitor, radiometric): > 100 µM
NC(=O)NCCC[C@@H](NS(=O)(=O)c1ccc(OCc2cc(Br)cc(Br)c2)cc1)C(=O)NO — IC50 (Disintegrin and metalloproteinase domain-containing protein 17 (ADAM17, Homo sapiens, UniProt P78536); enzyme activity, inhibitor, fluorescence): 0.0019 µM
O=C1NC(=S)S/C1=C\c1ccccc1[N+](=O)[O-] — IC50 (PIK3CA; enzyme activity, inhibitor, radiometric): > 100 µM
CC(=O)NC(C)(C)C#Cc1ccc2[nH]c3c(c2c1)-c1nc(N)ncc1CCC3 — IC50 (PIKFYVE; target engagement in cells, BRET): > 10 µM
